The source of these data is ChEMBL document CHEMBL4145483, “Quinoxaline derivatives as new inhibitors of coxsackievirus B5” (Eur J Med Chem, 2018).

Data set [1] in a line: Cytotoxicity against human MT4 cells assessed as reduction in cell viability after 48 to 96 hrs by MTT assay. The class given is cell-based. In a few lines: (§1)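 Cells are grown in medium with serum: MT-4 at 4×10^5 cells/ml in RPMI-1640 with 10% FBS; MDBK at 6×10^5 in MEM-E with 10% horse serum; BHK at 1×10^6 in MEM-E with 10% FBS; Vero-76 at 4×10^5 in D-MEM with 10% FBS. Serial dilutions are added at 37 °C, 5% CO2, and viability is read by MTT after 48–96 h. CC50 comes from linear regression. For MDBK, selectivity index is CC50/BVDV EC50.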
(In general: Tetrazolium dyes change colour on reduction, which living cells bring about.)

Data set [2] relates to Human immunodeficiency virus 1. Description: Antiviral activity against HIV1 3B infected in human MT4 cells assessed as protection against virus-induced cytopathic effect after 3 to 4 days by MTT assay. It counts as functional, organism-based. To be noted: Human immunodeficiency virus 1, 3B. A digest of the protocol: (§2)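 MT-4 cells in exponential growth are acutely infected with HIV-1 at m.o.i. 0.01 and exposed to serial compound dilutions. Viability is read by MTT after 3–4 days at 37 °C. EC50 is the concentration giving 50% protection from virus-induced cytopathogenicity, and CC50 is taken from mock-infected MT-4 cells. Both are fitted by linear regression, and the selectivity index is CC50/EC50.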

A short description of data set [3]: Cytotoxicity against MDBK cells assessed as reduction in cell viability after 48 to 96 hrs by MTT assay. To be noted: cattle. The class given is cell-based, Bos taurus. In a few lines: as §1
The test system of data set [4] is Bovine viral diarrhea virus 1. Description: Antiviral activity against BVDV NADL ATCC VR-534 infected in MDBK cells assessed as protection against virus-induced cytopathic effect after 3 to 4 days by MTT assay. The class given is functional, organism-based, Bovine viral diarrhea virus 1-NADL. Particulars: Bovine viral diarrhea virus isolates and strains, ATCC VR-534, MDBK. A digest of the protocol: (§3)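 Cytopathic-effect protection assay. MDBK (BVDV) or BHK (Reo-1) cells are infected in the presence of serial compound dilutions. After 3 or 4 days at 37 °C, viability is read by MTT. EC50 is the concentration giving 50% protection from virus-induced cytopathogenicity, derived by linear regression.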
On the technique in general: Protection from cytopathic effect is a common read-out in antiviral testing.

Data set [5] can be described thus: Selectivity index, ratio of CC50 for human MT4 cells to EC50 for HIV1 3B. The class given is toxicity. To be noted: read-out: Ratio CC50/EC50. In a few lines:
as §2

The nature of data set [6]: Cytotoxicity against golden hamster BHK21 cells assessed as reduction in cell viability after 48 to 96 hrs by MTT assay. The class given is cell-based, Mesocricetus auratus, BHK-21. A digest of the protocol: as §1
The next data set has as its system Yellow fever virus. The data set is described as follows: Antiviral activity against Yellow fever virus 17D infected in golden hamster BHK21 cells assessed as protection against virus-induced cytopathic effect after 3 to 4 days by MTT assay. The class given is functional, organism-based. To be noted: BHK-21.
The test system of data set [7] is Mammalian orthoreovirus 1. The data set is described as follows: Antiviral activity against Reovirus 1 3651 ATCC VR-214 infected in golden hamster BHK21 cells assessed as protection against virus-induced cytopathic effect after 3 to 4 days by MTT assay. The class given is functional, organism-based. To be noted: Mammalian orthoreovirus 1, 3651 ATCC VR-214, BHK-21. A digest of the protocol:
as §3

Data set [8] in a line: Cytotoxicity against African green monkey Vero 76 cells assessed as reduction in cell viability after 48 to 96 hrs by MTT assay. It counts as cell-based. To be noted: chlorocebus sabaeus. A digest of the protocol: as §1
For a further data set, the system named is Coxsackievirus B5. Description: Antiviral activity against Coxsackievirus B5 Ohio-1 ATCC VR 29 infected in African green monkey Vero 76 cells after 3 days by plaque reduction assay. The class given is functional, organism-based. Particulars: Enterovirus B, Ohio-1 ATCC VR 29, Vero 76, 72 h. In a few lines: (§4)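 Plaque reduction in Vero-76 monolayers, with cytotoxicity measured in parallel on the same plate. EC50 is the concentration reducing plaque number by 50%, derived by linear regression. CC50 is the concentration reducing viability of mock-infected Vero-76 cells by 50%, by MTT. Selectivity index is CC50/EC50.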
(In a plaque reduction assay, fewer plaques than in the control indicate reduced infectivity or spread.)

Data set [9] concerns Human poliovirus 1 strain Sabin. Description: Antiviral activity against Poliovirus 1 Sabin ATCC VR 1562 infected in African green monkey Vero 76 cells after 2 days by plaque reduction assay. It counts as functional, organism-based. To be noted: Enterovirus C, ATCC VR 1562, Vero 76, 48 h.
For another data set, the system named is Human orthopneumovirus. Description: Antiviral activity against Human respiratory syncytial virus A2 ATCC VR 1540 infected in African green monkey Vero 76 cells after 5 days by plaque reduction assay. The class given is functional, organism-based. Particulars: ATCC VR 1540, Vero 76, 120 h. In a few lines: as §4
Data set [10] deals with Vesicular stomatitis Indiana virus. Description: Antiviral activity against Vesicular stomatitis virus Indiana ATCC VR 1540 infected in African green monkey Vero 76 cells after 3 days by plaque reduction assay. To be noted: ATCC VR 1540, Vero 76, 72 h. The class given is functional, organism-based.
The subject of another data set is Vaccinia virus. Description: Antiviral activity against Vaccinia virus Lister ATCC VR 1549 infected in African green monkey Vero 76 cells after 3 days by plaque reduction assay. It counts as functional, organism-based. Particulars: Orthopoxvirus vaccinia, ATCC VR 1549, Vero 76, 72 h.
In another data set the test system is Human alphaherpesvirus 1. The data set is described as follows: Antiviral activity against HSV1 KOS ATCC VR 1493 infected in African green monkey Vero 76 cells after 3 days by plaque reduction assay. It counts as functional, organism-based. Particulars: Human alphaherpesvirus 1, KOS ATCC VR1493, Vero 76, 72 h. A digest of the protocol: as §4
The nature of data set [11]: Selectivity index, ratio of CC50 for MDBK cells to EC50 for BVDV NADL ATCC VR-534. To be noted: cattle, read-out: Ratio CC50/EC50. It counts as toxicity. In a few lines: as §1
Data set [12] in a line: Selectivity index, ratio of CC50 for African green monkey Vero 76 cells to EC50 for Coxsackievirus B5 Ohio-1 ATCC VR-29. It counts as toxicity. Particulars: read-out: Ratio CC50/EC50. A digest of the protocol:
as §4

Data set [13] deals with Human immunodeficiency virus 1. The data set is described as follows: Antiviral activity against HIV1 3B infected in human MT4 cells assessed as inhibition of viral replication by MTT assay. It counts as functional, organism-based. To be noted: Human immunodeficiency virus 1, 3B. A digest of the protocol: as §2

Converted amounts (≈) assume the structure as drawn. Some results are limits rather than exact numbers.

For the molecule `COc1nc2ccc(CSc3ccc4ccccc4c3)cc2nc1OC`, the half-maximal cytotoxic concentration (CC50) in [1], in data set [3], in data set [6] and in [8] was greater than 100 µM in each case. In addition, the EC50 (in general, the midpoint of the concentration-response curve) in data set [2] was 36 µM; in [4], greater than 100 µM; with Yellow fever virus it was greater than 100 µM; in [7], greater than 100 µM; with Coxsackievirus B5 it was greater than 100 µM; in data set [9] it was greater than 100 µM. Besides, the concentration giving a half-maximal response (EC50) (in the data set with Human orthopneumovirus; in [10]; in the data set on Vaccinia virus; with Human alphaherpesvirus 1) was greater than 100 µM each time. Also, the selectivity ratio in [5] is 2.7.
As to `CCOC(=O)CC[C@H](NC(=O)c1ccc(SCc2ccc3nc(OC)c(OC)nc3c2)nc1)C(=O)OCC`, the CC50 – broadly, the concentration giving 50% cytotoxicity – in data set [1] was 19 µM; in data set [3] it was greater than 100 µM; in data set [6] it was 85 µM; in [8] it was greater than 100 µM. The EC50 was greater than 19 µM in [2]; 10 µM in data set [4]; greater than 85 µM in the data set on Yellow fever virus; greater than 85 µM in data set [7]; 56 µM in the data set on Coxsackievirus B5; greater than 100 µM in [9]. Besides, the EC50 (in the data set on Human orthopneumovirus; in data set [10]; in the data set on Vaccinia virus; in the data set with Human alphaherpesvirus 1) was greater than 100 µM in each case. The selectivity ratio in data set [11] was greater than 10; in data set [12] it was greater than 1.7.
With `C=CCCCOc1cnc2cc(C)c(C)cc2n1`, in data set [13], the IC50 – broadly, the concentration needed to halve the response being measured – was 0.22 µg/mL (≈ 0.908 µM).
